Activity calls are given as the source filed them. The calls are words filed in the database; no cut-off is given here.
What was measured:
Aorta [1] = assay: Myorelaxant activity in potassium depolarized Wistar rat aorta rings assessed as relaxation of KCl-induced contraction; type: functional, tissue-based
How it was run: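 Thoracic aorta rings (3–4 mm) from adult fed Wistar rats were equilibrated for 60 min, then contracted with 30 mM KCl. Drug was added cumulatively up to maximal relaxation or 300 µM, and isometric tension was recorded. Relaxation was expressed as % of the KCl contraction. EC50 (50% inhibition of the KCl plateau) was derived from dose–response curves. Values are mean ± SEM (n).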

[2] = Inhibition of glucose-induced insulin secretion in Wistar rat pancreatic beta islets assessed as residual insulin secretion at 10 uM relative to control; type: functional
Aorta [3] = assay: Ratio of IC50 for glucose-induced insulin secretion in Wistar rat pancreatic beta islets to EC50 for myorelaxant activity in Wistar rat aorta rings; type: functional
How it was run: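 Selectivity ratio: the estimated IC50 for inhibition of 16.7 mM glucose-induced insulin release from incubated islets, divided by the EC50 for relaxing 30 mM KCl-contracted rat aortic rings.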

[4] = Inhibition of glucose-induced insulin secretion in Wistar rat pancreatic beta islets assessed as residual insulin secretion at 1 uM relative to control; type: functional
[5] = Inhibition of glucose-induced insulin secretion in Wistar rat pancreatic beta islets assessed as residual insulin secretion relative to control; type: functional
How it was run: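 Groups of 10 islets from adult fed Wistar rats were preincubated for 30 min at 37 °C in bicarbonate salt medium with 2.8 mM glucose and 0.5% albumin, gassed with O2/CO2. They were then incubated for 90 min in the same medium with 16.7 mM glucose plus drug. Insulin was measured by radioimmunoassay and expressed as % of drug-free 16.7 mM glucose control. Values are mean ± SEM (n).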

[6] = Activation of KATP channel assessed as reduction of KCl-induced rise in calcium concentration in Wistar rat pancreatic beta islets at 10 uM by calcium fluorimetry
How it was run: (§1)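 Dispersed rat islet cells were cultured for 72 h on coverslips, then loaded with fura-2 AM (2 µmol/L) for 1 h. Cells were perifused in bicarbonate salt medium with 2.8 mM glucose, gassed with O2/CO2. The rise in [Ca2+]i was evoked by 20 mM glucose or by 50 mM KCl, with NaCl lowered to keep osmolarity constant. Drug was 10 µM. Dual-excitation (340/380 nm, emission 510 nm) ratio F340/F380 was recorded in single cells, on different cell populations.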

[7] = Activation of KATP channel assessed as increase in rate of [45Ca] fractional outflow in perfused Wistar rat pancreatic beta islets at 10 uM
How it was run: (§2)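 Islets from adult fed Wistar rats, in groups of 100, were loaded for 60 min at 37 °C in medium with 16.7 mM glucose plus either 86Rb (0.15–0.25 mmol/L) or 45Ca (0.02–0.04 mmol/L). They were washed three times and then perifused at 1.0 mL/min. Effluent was collected each minute from min 31 to 90. Outflow was expressed as fractional outflow rate (% of instantaneous islet content per min). Insulin in the effluent was measured by radioimmunoassay against a rat insulin standard.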

[8] = Activation of KATP channel assessed as reduction of glucose-induced rise in cytosolic calcium concentration in Wistar rat pancreatic beta islets at 10 uM by calcium fluorimetry; how it was run: as §1
[9] = Activation of KATP channel assessed as increase in rate of [45Ca] fractional outflow in perfused Wistar rat pancreatic beta islets at 10 uM in absence of extracellular calcium; how it was run: as §2
[10] = Activation of KATP channel assessed as increase in rate of [86Rb] fractional outflow in perfused Wistar rat pancreatic beta islets at 10 uM; how it was run: as §2
[11] = Activation of KATP channel assessed as insulin release in perfused Wistar rat pancreatic beta islets at 10 uM; how it was run: as §2
[12] = Activation of KATP channel assessed as increase in rate of [86Rb] fractional outflow in perfused Wistar rat pancreatic beta islets in presence of glibenclamide at 10 uM; how it was run: as §2

EC50 (Aorta [1]) [µM] | Compound | Activity [2] [%] | further results
6.5 | CC1(C)CC(NC(=S)Nc2ccccc2Cl)c2cc(Br)ccc2O1 (centres undefined) | 57.5 | –
> 30 | Cc1ccccc1NC(=S)NC1CC(C)(C)Oc2ccc(Cl)cc21 (centres undefined) | 69 | –
> 10 | COc1ccccc1NC(=S)NC1CC(C)(C)Oc2ccc(Br)cc21 (centres undefined) | 65.1 | –
137 | Cc1cccc(NC(=S)NC2CC(C)(C)Oc3ccc(Cl)cc32)c1 (centres undefined) | 43 | –
0.13 | CC1(C)Oc2ccc(C#N)cc2C(N2CCCC2=O)C1O (racemic) [CROMAKALIM] | 94.4 | Ratio IC50/EC50 (Aorta [3]): >770; Activity [4]: 95.3%; IC50 [5]: > 100 µM
> 10 | CC1(C)CC(NC(=S)Nc2cccc(Cl)c2)c2cc(F)ccc2O1 (centres undefined) | 18 | Ratio IC50/EC50 (Aorta [3]): <0.32; Activity [4]: 90.2%; IC50 [5]: 3.25 µM
7.3 | Cc1cccc(NC(=S)NC2CC(C)(C)Oc3ccc(F)cc32)c1 (centres undefined) | 53.1 | –
> 30 | Cc1ccccc1NC(=S)NC1CC(C)(C)Oc2ccc(Br)cc21 (centres undefined) | 57 | –
> 30 | Cc1cccc(NC(=S)NC2CC(C)(C)Oc3ccc(Br)cc32)c1 (centres undefined) | 37.2 | –
36.3 | CC(C)NC1=NS(=O)(=O)c2cc(Cl)ccc2N1 | 4.9 | Ratio IC50/EC50 (Aorta [3]): 0.02; Activity [4]: 36.2%; IC50 [5]: 0.73 µM
24.4 | CC1(C)CC(NC(=S)Nc2ccccc2Cl)c2cc(F)ccc2O1 (centres undefined) | 81.3 | –
11.1 | Cc1ccccc1NC(=S)NC1CC(C)(C)Oc2ccc(F)cc21 (centres undefined) | 69.8 | –
3.2 | CC1(C)CC(NC(=S)Nc2ccccc2Cl)c2cc(Cl)ccc2O1 (centres undefined) | 68.2 | –
– | CC1=Nc2ccc(Cl)cc2S(=O)(=O)N1 [DIAZOXIDE] | 73.9 | Ratio IC50/EC50 (Aorta [3]): 1.01; Activity [4]: 87.5%
5.5 | COc1ccccc1NC(=S)NC1CC(C)(C)Oc2ccc(Cl)cc21 (centres undefined) | 76.8 | –
7.6 | CC1(C)CC(NC(=S)Nc2ccccc2)c2cc(F)ccc2O1 (centres undefined) | 63.2 | –
11.1 | CC1(C)CC(NC(=S)Nc2ccccc2)c2cc(Cl)ccc2O1 (centres undefined) | 46.6 | –

EC50 (Aorta [1]) [µM] | Compound | Activity [2] [%] | further results
51.5 | CC1(C)CC(NC(=S)Nc2ccccc2)c2cc(Br)ccc2O1 (centres undefined) | 32.8 | –
> 30 | Cc1ccc(NC(=S)NC2CC(C)(C)Oc3ccc(F)cc32)cc1 (centres undefined) | 60.2 | –
> 10 | CC1(C)CC(NC(=S)Nc2cccc(Cl)c2)c2cc(Br)ccc2O1 (centres undefined) | 23 | Ratio IC50/EC50 (Aorta [3]): <0.25; Activity [4]: 74.6%; IC50 [5]: 2.59 µM
> 10 | COc1ccc(NC(=S)NC2CC(C)(C)Oc3ccc(Br)cc32)cc1 (centres undefined) | 53.1 | –
21.6 | COc1ccc(NC(=S)NC2CC(C)(C)Oc3ccc(F)cc32)cc1 (centres undefined) | 73.8 | –
12.7 | COc1ccc(NC(=S)NC2CC(C)(C)Oc3ccc(Cl)cc32)cc1 (centres undefined) | 50.4 | –
> 10 | CC1(C)CC(NC(=S)Nc2ccc(Cl)cc2)c2cc(F)ccc2O1 (centres undefined) | 10.5 | Ratio IC50/EC50 (Aorta [3]): <0.23; Activity [6]: inactive; Activity [7]: Active; Activity [8]: Active; Activity [9]: inactive; Activity [10]: Active; Activity [4]: 77.5%; Activity [11]: Active; Activity [12]: inactive; IC50 [5]: 2.3 µM
> 30 | Cc1ccc(NC(=S)NC2CC(C)(C)Oc3ccc(Br)cc32)cc1 (centres undefined) | 52.2 | –
> 10 | CC1(C)CC(NC(=S)Nc2ccc(Cl)cc2)c2cc(Br)ccc2O1 (centres undefined) | 12.2 | Ratio IC50/EC50 (Aorta [3]): <0.22; Activity [6]: inactive; Activity [8]: Active; Activity [10]: Active; Activity [4]: 75.7%; Activity [12]: inactive; IC50 [5]: 2.26 µM
0.35 | CC(N/C(=N\C#N)Nc1ccncc1)C(C)(C)C (racemic) [PINACIDIL ANHYDROUS] | – | IC50 [5]: > 100 µM
6.2 | COc1cccc(NC(=S)NC2CC(C)(C)Oc3ccc(F)cc32)c1 (centres undefined) | 52 | –
> 10 | COc1cccc(NC(=S)NC2CC(C)(C)Oc3ccc(Br)cc32)c1 (centres undefined) | 36.6 | –
> 30 | Cc1ccc(NC(=S)NC2CC(C)(C)Oc3ccc(Cl)cc32)cc1 (centres undefined) | 32.8 | –
> 10 | COc1ccccc1NC(=S)NC1CC(C)(C)Oc2ccc(F)cc21 (centres undefined) | 82.9 | –
> 10 | CC1(C)CC(NC(=S)Nc2cccc(Cl)c2)c2cc(Cl)ccc2O1 (centres undefined) | 16.2 | Ratio IC50/EC50 (Aorta [3]): <0.31; Activity [4]: 89.5%; IC50 [5]: 3.12 µM
> 10 | CC1(C)CC(NC(=S)Nc2ccc(Cl)cc2)c2cc(Cl)ccc2O1 (centres undefined) | 8.9 | Ratio IC50/EC50 (Aorta [3]): <0.27; Activity [4]: 87.9%; IC50 [5]: 2.75 µM
2.9 | COc1cccc(NC(=S)NC2CC(C)(C)Oc3ccc(Cl)cc32)c1 (centres undefined) | 34.3 | –

— ChEMBL document CHEMBL1150250, “New R/S-3,4-dihydro-2,2-dimethyl-6-halo-4-(phenylaminothiocarbonylamino)-2H-1-benzopyrans structurally related to (+/-)-cromakalim as tissue-selective pancreatic beta-cell K(ATP) channel openers” (Bioorg Med Chem, 2008)
